Measurements from ChEMBL document CHEMBL5303300, “EUbOPEN Chemogenomics Library - Multiplex” (2023).
Where “and” joins values, the source holds several entries; their conditions need not be identical. Identical values can stand only once.

Tested on: HEK-293T
Experiment: Multiplex assay against HEK293T
Format: toxicity, cell-based
Settings: human, number of replicates 2
Outline: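 Values for tubulin, mitochondrial-mass and membrane-permeability phenotypes are per cents of cells with healthy nuclei. These cells were identified by CellPathfinder machine-learning gating of live cells that had been stained at seeding with Hoechst33342, BioTracker Green Microtubule Cytoskeleton Dye, MitoTracker Red and Annexin V Alexa Fluor 680 and imaged on a CQ1 microscope at 37°C and 5% CO2 after compound addition. The gating first set Hoechst high-intensity objects apart from normal cells, then split normal cells into healthy, pyknosed or fragmented nuclei, and pyknosed cells into mitotic or apoptotic.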

[1] = 12 h, 1 µM, compound concentration 1 uM
[2] = 12 h, 10 µM, compound concentration 10 uM
[3] = 24 h, 1 µM, compound concentration 1 uM
[4] = 24 h, 10 µM, compound concentration 10 uM
[5] = 48 h, 1 µM, compound concentration 1 uM
[6] = 48 h, 10 µM, compound concentration 10 uM

## COc1nc2ccc([C@@](O)(c3ccc(Cl)cc3)c3cncn3C)cc2c(Cl)c1Cc1ccc(-n2cccn2)cc1 [JNJ-53721590]
[1]
  Population Apoptotic (%): 43% and 52%
  Population Fragmented Nuclei (%): 4% and 2%
  Population Healthy Nuclei (%): 81%
  Population Hoechst High Intensity Objects (%): 7%
  Population Membrane Permeable-Phenotype (%): 4% and 5%
  Population Mitochondria Different-Phenotype (%): 26%
  Population Mitotic Cells (%): 56% and 47%
  Population Normal (%): 92%
  Population Pyknosed Nuclei (%): 13% and 15%
  Population Tubulin-Different-Phenotype (%): 74% and 70%
  Total Cell Count: 675 and 403
[2]
  Population Apoptotic (%): 41% and 64%
  Population Fragmented Nuclei (%): 2%
  Population Healthy Nuclei (%): 88%
  Population Hoechst High Intensity Objects (%): 6%
  Population Membrane Permeable-Phenotype (%): 21% and 12%
  Population Mitochondria Different-Phenotype (%): 24%
  Population Mitotic Cells (%): 58% and 35%
  Population Normal (%): 93%
  Population Pyknosed Nuclei (%): 9% and 8%
  Population Tubulin-Different-Phenotype (%): 94%
  Total Cell Count: 831 and 720
[3]
  Population Apoptotic (%): 42% and 54%
  Population Fragmented Nuclei (%): 6% and 3%
  Population Healthy Nuclei (%): 84% and 87%
  Population Hoechst High Intensity Objects (%): 8% and 7%
  Population Membrane Permeable-Phenotype (%): 4% and 1%
  Population Mitochondria Different-Phenotype (%): 11% and 15%
  Population Mitotic Cells (%): 57% and 45%
  Population Normal (%): 91% and 92%
  Population Pyknosed Nuclei (%): 8%
  Population Tubulin-Different-Phenotype (%): 57% and 53%
  Total Cell Count: 1025 and 592
[4]
  Population Apoptotic (%): 37% and 57%
  Population Fragmented Nuclei (%): 2% and 1%
  Population Healthy Nuclei (%): 87% and 84%
  Population Hoechst High Intensity Objects (%): 5% and 8%
  Population Membrane Permeable-Phenotype (%): 16% and 11%
  Population Mitochondria Different-Phenotype (%): 19% and 23%
  Population Mitotic Cells (%): 62% and 42%
  Population Normal (%): 94% and 91%
  Population Pyknosed Nuclei (%): 9% and 13%
  Population Tubulin-Different-Phenotype (%): 95% and 96%
  Total Cell Count: 856 and 731
[5]
  Population Apoptotic (%): 18% and 38%
  Population Fragmented Nuclei (%): 10% and 8%
  Population Healthy Nuclei (%): 86% and 85%
  Population Hoechst High Intensity Objects (%): 8% and 11%
  Population Membrane Permeable-Phenotype (%): 5% and 2%
  Population Mitochondria Different-Phenotype (%): 2% and 7%
  Population Mitotic Cells (%): 81% and 61%
  Population Normal (%): 91% and 88%
  Population Pyknosed Nuclei (%): 3% and 6%
  Population Tubulin-Different-Phenotype (%): 37% and 39%
  Total Cell Count: 2031 and 1111
[6]
  Population Apoptotic (%): 40% and 52%
  Population Fragmented Nuclei (%): 5% and 6%
  Population Healthy Nuclei (%): 90% and 87%
  Population Hoechst High Intensity Objects (%): 10% and 12%
  Population Membrane Permeable-Phenotype (%): 28% and 21%
  Population Mitochondria Different-Phenotype (%): 3% and 4%
  Population Mitotic Cells (%): 60% and 47%
  Population Normal (%): 89% and 87%
  Population Pyknosed Nuclei (%): 4% and 5%
  Population Tubulin-Different-Phenotype (%): 93% and 95%
  Total Cell Count: 993 and 855

## C[C@@H](OC[C@@]1(c2ccccc2)CC[C@]2(CCC(=O)N2)CN1)c1cc(C(F)(F)F)cc(C(F)(F)F)c1 [ROLAPITANT]
[1]
  Population Apoptotic (%): 57% and 49%
  Population Fragmented Nuclei (%): 6% and 4%
  Population Healthy Nuclei (%): 72% and 81%
  Population Hoechst High Intensity Objects (%): 7% and 8%
  Population Membrane Permeable-Phenotype (%): 5% and 3%
  Population Mitochondria Different-Phenotype (%): 25% and 28%
  Population Mitotic Cells (%): 42% and 50%
  Population Normal (%): 92% and 91%
  Population Pyknosed Nuclei (%): 21% and 14%
  Population Tubulin-Different-Phenotype (%): 66% and 80%
  Total Cell Count: 453 and 616
[2]
  Population Apoptotic (%): 56% and 70%
  Population Fragmented Nuclei (%): 4%
  Population Healthy Nuclei (%): 80% and 77%
  Population Hoechst High Intensity Objects (%): 11% and 6%
  Population Membrane Permeable-Phenotype (%): 4% and 2%
  Population Mitochondria Different-Phenotype (%): 35% and 40%
  Population Mitotic Cells (%): 44% and 29%
  Population Normal (%): 88% and 93%
  Population Pyknosed Nuclei (%): 15% and 17%
  Population Tubulin-Different-Phenotype (%): 81% and 86%
  Total Cell Count: 563 and 415
[3]
  Population Apoptotic (%): 63% and 53%
  Population Fragmented Nuclei (%): 8% and 6%
  Population Healthy Nuclei (%): 75% and 80%
  Population Hoechst High Intensity Objects (%): 6% and 9%
  Population Membrane Permeable-Phenotype (%): 3% and 2%
  Population Mitochondria Different-Phenotype (%): 12% and 13%
  Population Mitotic Cells (%): 36% and 46%
  Population Normal (%): 93% and 90%
  Population Pyknosed Nuclei (%): 15% and 12%
  Population Tubulin-Different-Phenotype (%): 51% and 61%
  Total Cell Count: 631 and 823
[4]
  Population Apoptotic (%): 61%
  Population Fragmented Nuclei (%): 7%
  Population Healthy Nuclei (%): 81% and 77%
  Population Hoechst High Intensity Objects (%): 12% and 9%
  Population Membrane Permeable-Phenotype (%): 3%
  Population Mitochondria Different-Phenotype (%): 21% and 27%
  Population Mitotic Cells (%): 38%
  Population Normal (%): 87% and 90%
  Population Pyknosed Nuclei (%): 11% and 15%
  Population Tubulin-Different-Phenotype (%): 70% and 69%
  Total Cell Count: 730 and 604
[5]
  Population Apoptotic (%): 35% and 28%
  Population Fragmented Nuclei (%): 12% and 11%
  Population Healthy Nuclei (%): 82% and 83%
  Population Hoechst High Intensity Objects (%): 8% and 11%
  Population Membrane Permeable-Phenotype (%): 5% and 3%
  Population Mitochondria Different-Phenotype (%): 1% and 2%
  Population Mitotic Cells (%): 64% and 71%
  Population Normal (%): 91% and 88%
  Population Pyknosed Nuclei (%): 4% and 5%
  Population Tubulin-Different-Phenotype (%): 23% and 39%
  Total Cell Count: 1671
[6]
  Population Apoptotic (%): 50% and 48%
  Population Fragmented Nuclei (%): 11% and 8%
  Population Healthy Nuclei (%): 83% and 84%
  Population Hoechst High Intensity Objects (%): 9%
  Population Membrane Permeable-Phenotype (%): 6% and 3%
  Population Mitochondria Different-Phenotype (%): 4% and 11%
  Population Mitotic Cells (%): 49% and 51%
  Population Normal (%): 90%
  Population Pyknosed Nuclei (%): 5% and 7%
  Population Tubulin-Different-Phenotype (%): 53% and 48%
  Total Cell Count: 1126 and 904

## CCCN(CCc1cccs1)[C@H]1CCc2c(O)cccc2C1 [ROTIGOTINE]
[1]
  Population Apoptotic (%): 43% and 35%
  Population Fragmented Nuclei (%): 3% and 1%
  Population Healthy Nuclei (%): 83% and 85%
  Population Hoechst High Intensity Objects (%): 9% and 5%
  Population Membrane Permeable-Phenotype (%): 1% and 2%
  Population Mitochondria Different-Phenotype (%): 13% and 14%
  Population Mitotic Cells (%): 56% and 64%
  Population Normal (%): 90% and 94%
  Population Pyknosed Nuclei (%): 12%
  Population Tubulin-Different-Phenotype (%): 50% and 48%
  Total Cell Count: 619 and 758
[2]
  Population Apoptotic (%): 39% and 66%
  Population Fragmented Nuclei (%): 3% and 2%
  Population Healthy Nuclei (%): 88%
  Population Hoechst High Intensity Objects (%): 8% and 5%
  Population Membrane Permeable-Phenotype (%): 4% and 2%
  Population Mitochondria Different-Phenotype (%): 13% and 17%
  Population Mitotic Cells (%): 60% and 33%
  Population Normal (%): 91% and 94%
  Population Pyknosed Nuclei (%): 7% and 8%
  Population Tubulin-Different-Phenotype (%): 66% and 65%
  Total Cell Count: 592 and 535
[3]
  Population Apoptotic (%): 20% and 41%
  Population Fragmented Nuclei (%): 6% and 5%
  Population Healthy Nuclei (%): 89% and 88%
  Population Hoechst High Intensity Objects (%): 8%
  Population Membrane Permeable-Phenotype (%): 2%
  Population Mitochondria Different-Phenotype (%): 3%
  Population Mitotic Cells (%): 80% and 58%
  Population Normal (%): 91%
  Population Pyknosed Nuclei (%): 3% and 6%
  Population Tubulin-Different-Phenotype (%): 30% and 32%
  Total Cell Count: 1198 and 930
[4]
  Population Apoptotic (%): 25% and 32%
  Population Fragmented Nuclei (%): 5% and 7%
  Population Healthy Nuclei (%): 89% and 86%
  Population Hoechst High Intensity Objects (%): 8% and 9%
  Population Membrane Permeable-Phenotype (%): 2% and 4%
  Population Mitochondria Different-Phenotype (%): 9% and 5%
  Population Mitotic Cells (%): 74% and 67%
  Population Normal (%): 91% and 90%
  Population Pyknosed Nuclei (%): 5%
  Population Tubulin-Different-Phenotype (%): 50% and 47%
  Total Cell Count: 859 and 863
[5]
  Population Apoptotic (%): 5% and 13%
  Population Fragmented Nuclei (%): 18% and 11%
  Population Healthy Nuclei (%): 79% and 85%
  Population Hoechst High Intensity Objects (%): 9% and 10%
  Population Membrane Permeable-Phenotype (%): 5% and 3%
  Population Mitochondria Different-Phenotype (%): 0%
  Population Mitotic Cells (%): 94% and 86%
  Population Normal (%): 90% and 89%
  Population Pyknosed Nuclei (%): 2%
  Population Tubulin-Different-Phenotype (%): 11% and 17%
  Total Cell Count: 3231 and 2107
[6]
  Population Fragmented Nuclei (%): 22% and 16%
  Population Healthy Nuclei (%): 76% and 81%
  Population Hoechst High Intensity Objects (%): 9% and 8%
  Population Membrane Permeable-Phenotype (%): 7% and 6%
  Population Mitochondria Different-Phenotype (%): 0% and 1%
  Population Mitotic Cells (%): 83% and 95%
  Population Normal (%): 90% and 91%
  Population Pyknosed Nuclei (%): 1% and 2%
  Population Tubulin-Different-Phenotype (%): 22% and 24%
  Total Cell Count: 2378 and 2001
